In data set [1] the target is T1, Toll-like receptor 7 (Homo sapiens) (UniProt Q9NYK1).
T1 sequence (whole entry): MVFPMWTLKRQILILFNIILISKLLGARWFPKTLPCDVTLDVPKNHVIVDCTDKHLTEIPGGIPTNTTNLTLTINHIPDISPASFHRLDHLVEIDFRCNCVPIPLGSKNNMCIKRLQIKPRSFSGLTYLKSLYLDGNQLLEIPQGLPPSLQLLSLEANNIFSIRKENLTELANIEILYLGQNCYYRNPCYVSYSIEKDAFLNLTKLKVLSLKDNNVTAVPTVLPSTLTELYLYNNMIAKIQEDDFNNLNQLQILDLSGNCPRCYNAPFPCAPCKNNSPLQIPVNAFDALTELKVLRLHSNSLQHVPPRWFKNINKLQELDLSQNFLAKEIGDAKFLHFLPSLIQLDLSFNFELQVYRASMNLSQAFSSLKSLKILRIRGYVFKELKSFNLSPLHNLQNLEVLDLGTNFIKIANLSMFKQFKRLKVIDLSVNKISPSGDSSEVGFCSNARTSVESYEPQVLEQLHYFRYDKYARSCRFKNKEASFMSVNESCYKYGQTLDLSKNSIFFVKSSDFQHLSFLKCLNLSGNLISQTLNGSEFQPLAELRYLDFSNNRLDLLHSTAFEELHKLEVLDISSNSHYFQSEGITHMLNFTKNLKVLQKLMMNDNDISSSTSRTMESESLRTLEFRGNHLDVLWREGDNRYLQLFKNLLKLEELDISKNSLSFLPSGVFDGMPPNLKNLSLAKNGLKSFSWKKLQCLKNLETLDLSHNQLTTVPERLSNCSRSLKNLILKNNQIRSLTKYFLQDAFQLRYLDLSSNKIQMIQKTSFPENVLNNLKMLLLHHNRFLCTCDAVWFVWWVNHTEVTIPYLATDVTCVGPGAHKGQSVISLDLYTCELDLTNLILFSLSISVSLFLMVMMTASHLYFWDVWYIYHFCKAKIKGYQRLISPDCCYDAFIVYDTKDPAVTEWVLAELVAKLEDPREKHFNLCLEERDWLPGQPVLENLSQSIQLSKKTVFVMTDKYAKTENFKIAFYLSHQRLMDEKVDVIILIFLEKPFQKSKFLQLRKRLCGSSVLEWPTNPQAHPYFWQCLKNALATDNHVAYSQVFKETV
The data set is described as follows: Agonist activity at TLR7 in human PBMC assessed as suppression of HCV replicon replication in human HuH7 luc/neo cells harboring RNA encoding bicistronic expression construct comprising wild type HCV type 1b NS3-NS5B regions exposed to conditioned media from compound treated PBMCs by luciferase reporter gene assay. It counts as cell-based. An outline of the steps:
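PBMCs from buffy coats of at least two donors (Ficoll), in RPMI with 10% human AB serum, 2 x 10^5 cells/well, incubated overnight with compound. Supernatant transferred onto Huh7-luc/neo replicon cells plated the day before (2.2 x 10^3/well). Luciferase read after 24 h. EC50 is the concentration applied to PBMCs giving 50% luciferase reduction. Recombinant IFN-α2a standard.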

A short description of data set [2]: Metabolic stability in human liver microsomes assessed as drug metabolism after 15 mins at 1 uM. The data set is classed as ADME, microsome. As to conditions: read-out: Drug metabolism. The method in brief:
(§1)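 Compound at 1µM incubated with liver microsomes of the stated species. Percent of compound metabolized after 15 min.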
On the technique in general: Liver microsomes are vesicles of endoplasmic reticulum, rich in cytochrome P450 enzymes.

Data set [3] can be described thus: Cytotoxic activity against HEK293 cells assessed as reduction in cell viability incubated for 6 hrs. The data set is classed as cell-based. As to conditions: human. An outline of the steps:
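HEK293 cells transfected with the CMV-TLR7 construct alone, treated with a compound dilution series for 6 h at 37°C, 5% CO₂. Viability read by ATP luminescence. Reported as CC50.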

Data set [4] can be described thus: Metabolic stability in mouse liver microsomes assessed as drug metabolism after 15 mins at 1 uM. The data set is classed as ADME, microsome. To be noted: read-out: Drug metabolism. The method in brief:
as §1

In data set [5] the target is T1, Toll-like receptor 7 (Homo sapiens). The data set is described as follows: Agonist activity at human TLR7 expressed in HEK293 cells assessed as induction of receptor activation incubated for 6 hrs by NF-kappaB-luciferase reporter gene assay. It counts as cell-based. An outline of the steps: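 HEK293 cells transiently transfected overnight with CMV-TLR7 (wild type or dLRR2 mutant) plus NFκB-luc plasmids. Seeded at 1.67 x 10^5 cells/mL onto compound in 4% DMSO (stock), 6 h at 37°C, 5% CO2, luciferase readout. Quadruplicate dose-response. LEC is the concentration giving an effect at least two-fold above assay SD. Values averaged over independent experiments where repeated.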

The target in a further data set is T2, Toll-like receptor 8 (Homo sapiens, UniProt Q9NR97).
T2 sequence (Q9NR97 whole entry): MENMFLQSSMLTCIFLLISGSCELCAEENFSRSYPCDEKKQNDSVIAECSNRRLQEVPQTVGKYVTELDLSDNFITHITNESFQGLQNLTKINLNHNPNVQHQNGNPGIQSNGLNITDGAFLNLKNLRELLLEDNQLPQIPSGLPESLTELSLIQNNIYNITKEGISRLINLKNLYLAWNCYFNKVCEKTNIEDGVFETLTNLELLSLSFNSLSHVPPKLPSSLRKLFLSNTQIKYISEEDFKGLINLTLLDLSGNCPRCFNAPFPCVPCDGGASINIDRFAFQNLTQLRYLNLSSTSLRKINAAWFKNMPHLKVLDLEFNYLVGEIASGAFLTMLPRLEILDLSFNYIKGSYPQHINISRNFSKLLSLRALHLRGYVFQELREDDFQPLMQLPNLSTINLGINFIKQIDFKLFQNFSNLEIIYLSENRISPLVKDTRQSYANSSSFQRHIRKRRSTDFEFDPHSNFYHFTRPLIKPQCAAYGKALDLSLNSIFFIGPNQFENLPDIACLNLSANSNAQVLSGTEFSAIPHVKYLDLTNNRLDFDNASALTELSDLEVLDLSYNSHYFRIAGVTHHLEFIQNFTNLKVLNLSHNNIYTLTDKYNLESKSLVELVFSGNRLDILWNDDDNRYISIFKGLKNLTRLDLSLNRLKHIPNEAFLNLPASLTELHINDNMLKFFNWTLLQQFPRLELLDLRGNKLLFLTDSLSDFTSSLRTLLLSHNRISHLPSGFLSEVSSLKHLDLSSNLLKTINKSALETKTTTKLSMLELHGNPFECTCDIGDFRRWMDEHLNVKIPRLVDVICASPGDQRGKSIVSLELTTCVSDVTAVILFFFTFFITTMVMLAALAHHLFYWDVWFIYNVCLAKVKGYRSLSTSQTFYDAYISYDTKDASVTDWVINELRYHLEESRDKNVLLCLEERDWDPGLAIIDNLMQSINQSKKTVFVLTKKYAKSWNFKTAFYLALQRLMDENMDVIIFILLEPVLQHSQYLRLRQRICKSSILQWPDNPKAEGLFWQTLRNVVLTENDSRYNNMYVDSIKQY
The data set is described as follows: Agonist activity at human TLR8 expressed in HEK293 cells assessed as induction of receptor activation incubated for 6 hrs by NF-kappaB-luciferase reporter gene assay. The data set is classed as cell-based. As to conditions: hek293, 6 h. The method in brief: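 HEK293 cells transiently transfected overnight at 37°C with CMV-TLR8 plasmid (wild type or dLRR2 mutant) plus NFκB-luc reporter, then exposed to compound for 6 h at 37°C, 5% CO₂. Luciferase read-out. Quadruplicate dose-response. LEC is the concentration giving an effect at least two-fold above the assay SD, averaged over two or more independent experiments.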
For orientation: In a reporter assay the amount or activity of a reporter protein is the signal.

The species entered for another data set is Homo sapiens. Put plainly: Selectivity index, ratio of MEC for agonist activity at human TLR8 expressed in HEK293 cells to MEC for agonist activity at human TLR7 expressed in HEK293 cells as. It counts as cell-based. An outline of the steps: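 Ratio of TLR8 to TLR7 LEC from HEK293 NFκB-luciferase reporter assays. Cells were transiently transfected with TLR7 or TLR8 construct plus NFκB-luc and treated with compound for 6 h at 37°C. LEC is the lowest concentration with signal at least two-fold above the assay SD, from quadruplicate dose-response curves.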

Usually CC50 stands for the concentration at which the toxic effect on the cells reaches its halfway point. Turning to `CCCCNc1nc(N)nc2cccc(OCCOC)c12`, the MEC in data set [1] amounted to 0.12 µM; in data set [5], 0.1 µM; at Toll-like receptor 8, 0.2 µM. In addition, the metabolised at 0.25 h, 1 µM in data set [2] was determined as 59%; in data set [4], 98%. In addition, the CC50 at 6 h in data set [3] is above 25 µM.
Take `CCCCNc1nc(N)nc2cccc(C(=O)N[C@@H](C)c3cccc(OC)c3)c12`: the figures for the MEC (in data set [1]; in data set [5]; on Toll-like receptor 8) were 0.5 µM, 0.37 µM and above 25 µM, respectively. The metabolised at 0.25 h, 1 µM in data set [2] turned out to be 97%; in data set [4], 96%. The CC50 at 6 h in data set [3] is above 25 µM.
As for `CCCCNc1nc(N)nc2cccc(C(=O)N[C@@H](C)c3ccccc3OC)c12`, the MEC in data set [1] was 0.14 µM; in data set [5] it was 0.28 µM; at Toll-like receptor 8 it was above 25 µM. In addition, the metabolised at 0.25 h, 1 µM in data set [2] and in data set [4] was 99% throughout. Further, the CC50 at 6 h in data set [3] was above 25 µM.
Consider `CCCCOc1nc(N)c2c(n1)N(Cc1cccc(CN3CCCC3)c1)CC(=O)N2`, for which the Ratio in the data set listed under Homo sapiens is 30.
For `CCCCNc1nc(N)nc2cccc(CCc3ccccc3)c12`, the results for the MEC (in data set [1]; in data set [5]; on Toll-like receptor 8) were 0.27 µM, 0.13 µM and 0.47 µM, respectively. The metabolised at 0.25 h, 1 µM in data set [2] came to 24%; in data set [4], 97%. Besides, the CC50 at 6 h in data set [3] was above 25 µM.
Regarding `CCCCNc1nc(N)nc2cccc(C)c12`, the figures for the MEC (in data set [1]; in data set [5]; at Toll-like receptor 8) were 0.32 µM, 0.5 µM and 0.3 µM, respectively. For the same compound, the metabolised at 0.25 h, 1 µM in data set [2] stood at 96%; in data set [4] it was 100%. In data set [3], the CC50 at 6 h is above 25 µM.
For the compound `CCCCNc1nc(N)nc2cccc(OC)c12`, the MEC was 0.1 µM in data set [1], 0.4 µM in data set [5] and 0.1 µM at Toll-like receptor 8. Moreover, the metabolised at 0.25 h, 1 µM was 98% in data set [2] and 100% in data set [4]. Moreover, the cytotoxic concentration (CC50) at 6 h in data set [3] was above 25 µM.

The values above are taken from ChEMBL document CHEMBL4184225, “Discovery of selective 2,4-diaminoquinazoline toll-like receptor 7 (TLR 7) agonists” (Bioorg Med Chem Lett, 2018).
